An excerpt weighted towards active compounds, which were near 1.9% of everything screened.
M5 antag – human M5 muscarinic receptor antagonists, primary screen, CHO cells, Fluo-8 calcium fluorescence; Muscarinic acetylcholine receptor M5 (Homo sapiens), P08912; CHO-hM5 cells, ACh EC80; 360,000 compounds, 0.59% hits; inhibition, % at 3 µM;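 active = inhibition above a per-plate cutoff, the mean of that plate's test compounds plus 3 SD, cut at about 27% in these data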;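 also: 0% = acetylcholine EC80 with DMSO and 100% = DMSO without agonist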
Target sequence (P08912 whole entry, looked up): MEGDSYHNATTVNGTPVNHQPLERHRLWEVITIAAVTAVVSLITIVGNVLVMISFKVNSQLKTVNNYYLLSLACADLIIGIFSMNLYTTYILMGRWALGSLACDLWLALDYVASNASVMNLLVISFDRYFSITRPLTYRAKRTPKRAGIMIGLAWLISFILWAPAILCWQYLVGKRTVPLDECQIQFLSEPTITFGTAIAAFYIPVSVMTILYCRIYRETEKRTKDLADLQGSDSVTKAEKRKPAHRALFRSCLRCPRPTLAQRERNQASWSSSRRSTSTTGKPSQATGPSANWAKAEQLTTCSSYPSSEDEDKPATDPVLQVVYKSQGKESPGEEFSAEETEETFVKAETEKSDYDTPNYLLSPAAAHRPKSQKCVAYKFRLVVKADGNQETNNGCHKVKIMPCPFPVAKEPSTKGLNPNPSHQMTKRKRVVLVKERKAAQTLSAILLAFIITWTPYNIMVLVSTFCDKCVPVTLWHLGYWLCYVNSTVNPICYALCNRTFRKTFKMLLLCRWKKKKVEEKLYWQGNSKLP
M5 ag – human M5 muscarinic receptor agonists, primary screen, CHO-K1 cells, Fluo-8 calcium fluorescence | activation, % at 3 µM | AID 624037, 2012 | Muscarinic acetylcholine receptor M5 (Homo sapiens), P08912 | 360,000 compounds, 0.19% hits | CHO-K1 hM5 cells; 0% DMSO wells, 100% maximal acetylcholine response;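 active = activation above the run's mean over test compounds plus 3 SD, cut at about 23% in these data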;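 also: signal is peak over basal fluorescence ratio across the kinetic read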
M4 antag – human M4 muscarinic receptor antagonists, primary screen, CHO cells, Fluo-8 calcium fluorescence | Muscarinic acetylcholine receptor M4 (Homo sapiens), P08173 | CHO-hM4 cells, ACh EC80 | inhibition, % at 3 µM | 360,000 compounds, 0.73% hits | AID 624125, 2012;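 active = inhibition above its plate's cutoff, the mean inhibition of sample wells plus 3 SD, cut at about 27% in these data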;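 also: 0% = acetylcholine EC80 with DMSO and 100% = DMSO without agonist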
M4 PAM – human M4 muscarinic receptor positive allosteric modulators, primary screen, CHO-K1 cells, Fluo-8 calcium fluorescence; Muscarinic acetylcholine receptor M4 (Homo sapiens), P08173; CHO-K1 hM4/Gqi5, ACh EC20; 0% = ACh EC20, 100% = maximal ACh; activation, % at 3 µM; 360,000 compounds, 0.4% hits; AID 624126, 2012;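 active = activation above its plate's cutoff, the mean activation of sample wells plus 3 SD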
M4 ag – human M4 muscarinic receptor agonists, primary screen, CHO-K1 cells, Fluo-8 calcium fluorescence. AID 624127, 2012. Muscarinic acetylcholine receptor M4 (Homo sapiens), P08173. activation, % at 3 µM. CHO-K1 hM4/Gqi5; vehicle 0%, full acetylcholine response 100%. 360,000 compounds, 0.14% hits;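 active = activation above the run mean over all test wells plus 3 SD, cut at about 32% in these data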;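 also: peak over basal fluorescence ratio per well then scaled between controls; 0% = DMSO wells and 100% = acetylcholine at EC100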
M5 PAM – human M5 muscarinic receptor positive allosteric modulators, primary screen, CHO-K1 cells, Fluo-8 calcium fluorescence; Muscarinic acetylcholine receptor M5 (Homo sapiens), P08912; CHO-K1 hM5, ACh EC20 PAM; 0% = ACh EC20, 100% = ACh EC100; activation, % at 3 µM; 360,000 compounds, 0.3% hits; AID 624038, 2012;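 active = activation above the run cutoff, the mean activation of all test compounds plus 3 SD, cut at about 18% in these data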
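System – CHO-K1 hM5 cells · Compound – 3 µM, single dose · Incubation – compound preincubation 140 s before EC20 acetylcholine addition · Technique – Fluo-8 calcium fluorescence · Measure – Max/basal fluorescence ratio as % of EC20–EC100 ACh window · Benchmarks – low control EC20 acetylcholine (0%), high control EC100 acetylcholine (100%) · Replication – singlicate, one well per test compound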
The depositor's hits bear a star; ! = a repeat was not active.

SMILES	M5 antag	M5 ag	M4 antag	M4 PAM	M4 ag	M5 PAM
Cc1ccc(-c2cc(-c3ccc(C)cc3)[n+](-c3ccc(C(=O)O)cc3)c(-c3ccc(C)cc3)c2)cc1	7	-2	-11	3	0	7
O=C1CC(c2cccnc2)=NN1c1ccc(Cl)cc1Cl	5	4	-4	0	3	-6
C[C@]12CCC3[C@@H](CC[C@@H]4C[C@H](O)CC[C@]34C)[C@@H]1CCC2=O (stereo partly drawn)	-1	1	8	0	3	-1
CCOS(C)(=O)=O	1	3	-7	10	2	-2
C[C@]12CC[C@@H](O)CC1=CCC1C2CC[C@@]2(C)C1CC[C@@H]2O (stereo partly drawn)	-1	0	-28	8	4	0
Brc1ccc(-[n+]2c(-c3ccccc3)cc(-c3ccccc3)cc2-c2ccccc2)cc1	25	-9	40*	-12	2	-41
CC(C)N(CCC(C(N)=O)(c1ccccc1)c1ccccn1)C(C)C (stereo not drawn)	39*!	-2	22	-16	0	-18
O=C1NC(=O)N(c2ccccc2F)C(=O)/C1=C/c1ccc(Sc2nc3ccccc3[nH]2)o1	5	16	21	-28	41*	-9
COCCNC(=O)CN1C(=O)CN=C(c2ccccc2)c2ccccc21	1	-1	0	2	0	4
CCCC[N+]12CCC(CC1)C(C(O)(c1ccccc1)c1ccccc1)C2 (stereo not drawn)	8	-22	20	-34	0	-23
COc1ccc(C(=O)CC2(CC(=O)c3ccc(OC)cc3)C(=O)N(C)C(=O)N(C)C2=O)cc1	-5	0	6	-2	0	3
CCOC(=O)c1c(NS(=O)(=O)c2ccccc2)n(CCCOC)c2nc3ccccc3nc12	22	7	0	23*	3	13
COC(=O)C1=C(c2ccc(F)cc2F)C[C@@H]2CC[C@H]1N2C	21	-12	29*	-18	1	-38
Cc1ccc2c(c1N)C(=O)c1ccccc1C2=O	28*	5	14	-2	14	-12
CCOc1ccc2nc(N=Nc3c(O)[nH]c(=S)[nH]c3=O)sc2c1	5	0	-2	-1	0	0
C[N+]1(C)[C@@H]2CC[C@H]1CC(OC(=O)C(c1ccccc1)c1ccccc1)C2 (stereo partly drawn)	99*	-3	99*	-18	16	-17
O=C1NC(=O)N(c2cccc(Cl)c2)C(=O)/C1=C\c1ccc(Sc2nc3ccccc3[nH]2)o1	18	36*	6	-7	25	-24
O=C1C=CC(=O)C2C1C1(Cl)C(Cl)=C(Cl)C2(Cl)C1(Cl)Cl (stereo not drawn)	16	0	-4	6	3	-6
O=C1C2CCN(CC2)[C@@H]1Cc1ccc2ccccc2c1O	30*	-6	47*	-23	2	-17
CP(=O)(Nc1ccccc1)C(Cl)(Cl)Cl (stereo not drawn)	8	4	12	-5	0	1
C[N+]12CCC(CC1)C(C(O)(c1cccc(Cl)c1)c1cccc(Cl)c1)C2 (stereo not drawn)	74*	-20	87*	-15	0	-30
CN1CCN(Cc2ccccc2Sc2ccccc2)CC1	99*	-5	95*	-38	7	-20
Cc1ccc(S(=O)(=O)NCCC(=O)Nc2ccc(Cl)cc2C(=O)c2ccccc2)cc1	-6	-2	-4	-9	-3	-6
